Reference: ChEMBL document CHEMBL1142954, “Metabolically stabilized benzothiazoles for imaging of amyloid plaques” (J Med Chem, 2007)

Assays:
Plasma = experiment: Metabolic stability in Balb/C mouse plasma assessed as radioactivity; type: ADME, cell-free
[1] = Lipophilicity, log P of the compound; type: physicochemical; conditions: octanol/water
Outline: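 Octanol–PBS partition (log Poct/PBS) measured on the N-11C-labeled radiotracers.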

Mus musculus = experiment: Ratio of drug uptake in iv dosed Balb/C mouse brain at 2 to 30 mins; type: ADME, organism-based; conditions: in vivo
Outline: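 Wild-type mice received the 11C-labeled tracers i.v. Brain uptake was measured as %ID/g at 2 and 30 min post-injection, and the 2 min/30 min ratio was taken. Means ± sd, n = 4-5.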

[2] = Displacement of [3H]PIB from human A-beta-40 peptide
Outline: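 Competition binding against [3H]PIB using precipitated synthetic Aβ(1-40) peptide aggregates. Ki derived from competition data.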

t1/2 (Plasma) | logP [1] | Ratio (Mus musculus) | Ki [2] | Compound
7.2 min | 4.18 | 2.5 | 1.3 nM | [11CH3]Nc1ccc(-c2nc3cc(F)ccc3s2)cc1Br
6.8 min | 3.27 | 2.5 | 12.4 nM | [11CH3]Nc1ccc(-c2nc3cc(F)ccc3s2)cc1
14.3 min | 2.93 | 6.3 | 8.4 nM | Cc1cc(-c2nc3cc(F)ccc3s2)ccc1N[11CH3]
22.1 min | 2.81 | 9.8 | 3.4 nM | [11CH3]Nc1ccc(-c2nc3cc(F)ccc3s2)cc1Cl
7.5 min | 3.36 | 2.8 | 4.4 nM | Cc1cc(-c2nc3ccccc3s2)ccc1N[11CH3]
8.4 min | 3.05 | 3.1 | 6.8 nM | [11CH3]Nc1ccc(-c2nc3ccccc3s2)cc1F
